Assay outcomes (PubChem)
APJ ag = agonists of human apelin receptor APJ, primary screen, CHO-K1 cells, PathHunter beta-arrestin, luminescence; P35414; 0% DMSO wells, 100% apelin; activation, % at 20 µM; 0.11% of 330,000 active;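 active = activation more than six SD over the plate average, tested at 20 µM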;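 note: 0% = DMSO alone and 100% = apelin-13 at 10 nM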
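Material: engineered CHO-K1 APJ arrestin reporter cells; amount: 1000 CHO-K1 reporter cells seeded per well; incubation: compound stimulation 90 min at 25 °C, detection 60 min; signal: luminescent beta-gal fragment complementation, chemiluminescent substrate; read-out basis: APJ agonist activity; controls: DMSO-only wells as negative, 10 nM Apelin-13 as positive control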
EBI2 block = EBI2 receptor antagonists, beta-arrestin recruitment, primary screen, cell-based, luminescence, 7a,25-OHC stimulation, uHTS; G-protein coupled receptor 183 (Homo sapiens), P32249; 7a,25-OHC stimulated; inhibition, % at 5 µM; 0.81% of 360,000 active; in the data active = inhibition above about 38%;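 note: enzyme fragment complementation signal reports receptor beta-arrestin coupling in cells; 0% = agonist plus DMSO wells and 100% = wells without agonist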
Target sequence (P32249 whole entry, looked up, the tested form may be a part): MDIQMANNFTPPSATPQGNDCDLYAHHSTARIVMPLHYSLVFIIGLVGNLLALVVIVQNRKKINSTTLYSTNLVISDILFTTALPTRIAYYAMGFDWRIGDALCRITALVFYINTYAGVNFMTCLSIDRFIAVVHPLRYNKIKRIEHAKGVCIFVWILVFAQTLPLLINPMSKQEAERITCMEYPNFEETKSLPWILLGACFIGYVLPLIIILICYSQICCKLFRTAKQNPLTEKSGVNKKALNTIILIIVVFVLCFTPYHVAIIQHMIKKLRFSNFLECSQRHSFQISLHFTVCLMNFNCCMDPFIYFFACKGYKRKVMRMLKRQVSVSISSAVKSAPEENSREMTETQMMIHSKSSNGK
CCR6 antagonist = CCR6 receptor antagonists, primary screen, cell-based, CHO-K1, luminescence, beta-arrestin, uHTS | C-C chemokine receptor type 6 (Homo sapiens), P51684 | CHO-K1 CCR6 PathHunter beta-arrestin, CCL20-stimulated | inhibition, % at 20 µM | 0.49% of 340,000 active;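 active = compounds whose inhibition of the agonist-driven luminescence signal at 20 µM reaches about 50%, limit read from the data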;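 note: cells stimulated with CCL20 at 14 nM final; plate controls were DMSO with CCL20 for no effect and DMSO without agonist for full effect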
APJ antagonist = antagonists of human apelin receptor APJ, primary screen, CHO-K1 cells, beta-arrestin complementation, luminescence; P35414; 0.32% of 330,000 active; inhibition, % at 20 µM;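 active = inhibition above about 40% at 20 µM, limit read from the data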;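 note: cells challenged with 10 nM apelin-13 agonist together with compound; plate controls were apelin-13 plus DMSO wells for no effect and DMSO wells lacking apelin-13 for full effect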
CXCR6 inh = CXCR6 receptor inhibitors, primary screen, cell-based, beta-arrestin, luminescence, CHO-K1 PathHunter, 1536-well; inhibition, % at 20 µM; C-X-C chemokine receptor type 6 (Homo sapiens), O00574; 0.36% of 360,000 active; in the data active = inhibition above about 34%, passing the limit was not always enough;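 note: antagonist mode with CXCL16 agonist at 10 nM final; 0% = 10 nM CXCL16 with DMSO and 100% = unstimulated wells without agonist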
Target sequence (O00574 whole entry, looked up): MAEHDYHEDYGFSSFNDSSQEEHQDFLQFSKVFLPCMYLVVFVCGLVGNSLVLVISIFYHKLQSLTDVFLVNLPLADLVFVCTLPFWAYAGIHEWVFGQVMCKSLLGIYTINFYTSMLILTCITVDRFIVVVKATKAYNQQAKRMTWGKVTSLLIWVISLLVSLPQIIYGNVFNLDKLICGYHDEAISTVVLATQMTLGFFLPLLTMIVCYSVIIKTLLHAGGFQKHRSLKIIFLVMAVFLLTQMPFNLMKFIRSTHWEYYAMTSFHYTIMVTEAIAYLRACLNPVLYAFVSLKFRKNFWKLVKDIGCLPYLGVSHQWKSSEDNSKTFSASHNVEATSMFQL
EBI2 antag conf = EBI2 antagonist hit retest, beta-arrestin, confirmation, cell-based, single concentration, luminescence, 7a,25-OHC stimulation; inhibition, % at 5 µM; shares compounds with EBI2 block; 29% of 2,400 active; 7a,25-OHC antagonism;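 active = inhibition of at least 50%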
EBI2 agonist = EBI2 agonist activity of antagonist hits, confirmation, counter-screen for EBI2 antagonist project, cell-based, single concentration, agonist mode, luminescence; shares compounds with EBI2 block; EBI2-expressing cells, 60 min; 0% vehicle, 100% 7α,25-dihydroxycholesterol control; activation, % at 5 µM; 2,400 tested, under 10 active; AID 652000, 2013;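 active = activation of at least 50%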
bGal cs = E. coli beta-galactosidase enzyme inhibition, confirmation, counter-screen for EBI2 antagonist project, biochemical, luminescence, single concentration; inhibition, % at 5 µM; shares compounds with EBI2 block; purified beta-galactosidase, luminescent Galacton Star, 15 min; 1% of 2,400 active;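 active = replicate-average signal at least 3 plate SD below neutral wells, shown as high inhibition, flagging enzyme-inhibiting false positives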;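 note: 0% = DMSO wells with enzyme and 100% = wells lacking enzyme; higher means stronger loss of beta-gal luminescence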
* = called active by the depositor; x = no result given. Compounds with a hit are over-represented: about 1.5% of the library has one in this group of screens.

SMILES	APJ ag	EBI2 block	CCR6 antagonist	APJ antagonist	CXCR6 inh	EBI2 antag conf	EBI2 agonist	bGal cs
O=C(c1ccc(Cl)c(Cl)c1)N1CCN(Cc2ccc3c(c2)OCO3)CC1	-2.2	56.8*	12.4	4.2	-0.8	47.8	0.3	-20.2
COc1ccc(C(=O)N2CCN(c3ccc(C)cc3C)CC2)cc1OC	-3.1	78.2*	8.0	-57.7	0.6	53.2*	0.8	8.9
CC1(C(=O)Nc2cnc3ccccc3c2)CCN1C(=O)c1ccccc1CCc1ccccc1 (centres undefined)	x	47.7*	x	x	7.8	37.3	-0.2	-17.3
CCCSc1ccc(-c2nn(-c3ccccc3)cc2/C=C(/C#N)C(=O)N2CCOCC2)cc1	-0.4	50.2*	19.7	-16.4	8.8	31.9	1.1	-0.4
COc1ccc2cc(C(=O)N3CCC(Cc4ccccc4)CC3)[nH]c2c1	-1.3	76.8*	-0.5	-2.0	9.0	53.3*	0.8	3.3
COc1ccc(NC(=S)N2CCC(c3ccc(C)cc3)C2)cc1 (centres undefined)	-4.1	46.1*	11.6	10.7	2.1	33.0	0.9	3.7
CC1(C)OC(=O)C2=C(C[C@@H](C3CCCCC3)O[C@H]2c2ccc(Cl)cc2)O1	x	8.5	x	x	4.7	x	x	x
Cc1cc(Cl)c2oc(C(=O)N3CCN(C(=O)c4ccco4)CC3)c(C)c2c1	3.2	44.4*	7.8	-41.6	1.4	19.9	-1.6	-7.2
COC(=O)c1c(NC(NC(=O)CC(C)C)C(Cl)(Cl)Cl)sc2c1CCC2 (centres undefined)	1.1	64.2*	1.8	16.9	-2.2	12.5	0.5	6.2
O=C1NN=C(c2ccc(Cl)cc2)CC1c1cccc(Br)c1 (centres undefined)	-1.5	29.2	14.7	-5.3	-10.1	x	x	x
COc1ccc(/C=C/C(=O)NCC(=O)N/N=C/c2ccc(OC)cc2)cc1	-1.5	62.0*	8.9	-1.5	-0.2	44.5	1.4	0.3
O=C(/C=C/c1ccccc1Cl)N1CCN(c2ncccn2)CC1	1.4	60.0*	14.8	-5.1	1.4	38.9	-0.9	-20.1
COC(=O)c1cc(=O)n(CCc2ccc(OC)cc2)c(=Nc2ccc(F)c(Cl)c2)s1	-5.2	66.1*	13.7	4.7	8.4	41.3	-0.8	6.6
Cc1ccc(Nc2c(-c3ccccc3O)nc3cnccn23)cc1	-3.0	57.4*	5.5	-13.3	3.1	31.9	2.0	7.7
O=C(/C=C/c1ccc(Br)cc1)c1ccc(NC(=O)c2ccco2)cc1	-1.3	42.9*	0.5	4.9	2.5	8.6	-1.2	-7.8
Cc1ccc(OCC(=O)NC(=S)Nc2ccccn2)c(Br)c1	-5.1	-8.4	-2.9	-5.7	1.2	x	x	x
CCc1ccc(CNC(=O)C2CCN(S(=O)(=O)N3CCC4(CC3)OCCO4)CC2)cc1	-0.2	47.2*	4.7	-7.6	1.5	21.9	-0.2	11.5
CC(=O)Nc1ccc(NC(=O)c2csc([C@@H]3O[C@H](CO)[C@H](O)[C@H](O)[C@H]3O)n2)cc1	x	-6.3	x	x	5.9	x	x	x
CCc1nc2ccc(C(=O)NCCOc3ccc(OC)cc3)cn2c1N(CC)Cc1ccc(OC)c(OC)c1	x	57.7*	x	x	0.7	37.5	-1.7	-8.6
NC(=O)CSc1nc2ccc([N+](=O)[O-])cc2[nH]1	-0.1	-5.5	17.9	4.9	6.9	x	x	x
Cn1c(=O)c(C(=O)N2CCc3ccccc32)cc2cccnc21	-3.3	-8.8	2.1	-11.4	-4.6	x	x	x
N#Cc1cnc(Oc2ccc(Cl)cc2)nc1N	-1.4	47.3*	0.7	-17.9	1.4	0.1	-1.0	-13.6
CSc1ccc(CNC(=O)C2CCC(=O)N(CCc3ccc(Cl)cc3)C2)cc1 (centres undefined)	x	50.0*	x	x	1.3	21.1	-0.9	-17.9
Cc1ccc(C)c(S(=O)(=O)N2CCN(C(=O)CNC(=O)c3ccc4ccccc4c3)CC2)c1	0.4	62.8*	11.6	6.9	8.2	50.0	0.8	3.5
Oc1[nH]c2ccccc2c1N=NC(=S)NCC1CCCO1 (centres undefined)	-2.2	3.0	23.5	35.0	6.3	x	x	x
SMILES	APJ ag	EBI2 block	CCR6 antagonist	APJ antagonist	CXCR6 inh	EBI2 antag conf	EBI2 agonist	bGal cs
COc1cccc(-c2cc(C(=O)N3CCN(C(c4ccccc4)c4ccccc4)CC3)no2)c1	-0.7	86.8*	12.8	-5.9	11.0	80.6*	0.8	-6.3
COc1cccc(C2=CC(=O)C[C@H](c3ccc(Cl)cc3)C2)c1	-1.7	46.4*	29.4	1.2	6.0	31.8	-0.1	11.5
COc1ccc2c(c1)/C(=C/c1cc(OC)c(OC)c(OC)c1)C(=O)N2	x	12.4	19.1	x	4.7	x	x	x
COc1cc(OC)c(C(=O)OCC(=O)Nc2nnc(-c3ccccc3)o2)cc1OC	-2.3	10.2	2.4	-56.4	-3.7	x	x	x
COc1ccc(-c2nc3ccccn3c2NCc2ccc3c(c2)OCO3)cc1	4.8	-11.8	8.1	-7.9	1.7	x	x	x
CC(=O)NC(=S)Nc1sc2c(c1C(N)=O)CCC(C)C2 (centres undefined)	-7.4	36.7*	38.7	28.2	38.8*	21.1	-0.2	8.8
Cc1ccccc1CN(c1ccc(C(=O)Nc2ccccc2C(=O)NCc2ccco2)cc1)S(C)(=O)=O	-0.9	57.9*	6.9	-1.1	-1.3	13.4	-0.9	-16.1
Cc1ccc(N(C)S(=O)(=O)c2cccc(C(=O)N(C)Cc3cnn(-c4ccccc4)c3)c2)cc1	5.7	-0.5	11.3	19.1	-2.5	x	x	x
COc1ccc(C(=O)Nc2cnn(Cc3c(F)cccc3Cl)c2)cc1OC	-0.2	-1.8	6.5	4.0	-6.1	x	x	x
CC(NC(=O)C(=O)NCCN1CCN(C(=O)c2ccccc2Br)CC1)c1ccccc1 (centres undefined)	-2.0	-4.6	-6.1	-5.0	-0.2	x	x	x
Cc1cc(C)c(C)c(C(=O)CSc2nnc(-c3ccc4[nH]c(C)c(C)c4c3)o2)c1C	-0.4	52.0*	0.5	1.7	-4.7	55.9*	2.0	-2.8
COc1cc(S(=O)(=O)NC2CC(C)(C)NC(C)(C)C2)c(OC)cc1Cl	-3.5	-31.4	-4.4	4.0	-0.2	x	x	x
COc1ccc(CCC(=O)NCCc2ccc(Cl)cc2)cc1	-5.7	43.0*	10.2	8.5	1.7	27.2	0.7	2.2
